Experimental data taken from ChEMBL document CHEMBL3763111, “Identification of a diverse indole-2-carboxamides as a potent antileishmanial chemotypes” (Eur J Med Chem, 2016).

Legend:
[1] = Cytotoxicity against African green monkey Vero cells after 72 hrs by MTT assay; type: cell-based; settings: chlorocebus sabaeus
Summary of the method: (§1)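 Vero or J-774A.1 cells (1 x 10^5 cells/mL) exposed to 7 concentrations starting from 400 µM for 72 h. MTT (5 mg/mL stock) then added for 2 h at 37°C. Formazan dissolved in DMSO; absorbance read at 544 nm. CC50 estimated per Huber & Koella; mean ± SD of two independent assays in duplicate.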

[2] = (§2) Selectivity index, ratio of CC50 for African green monkey Vero cells to IC50 for Leishmania donovani MHOM/IN/80/Dd8 amastigotes infected in mouse J774A.1 cells; type: functional
Summary of the method: (§3)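 Ratio of Vero-cell MTT CC50 to IC50 against intracellular amastigotes, both measured in this work.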

[3] = Cytotoxicity against mouse J774A.1 cells after 72 hrs by MTT assay; type: cell-based, J774.A1; summary of the method: as §1
Leishmania donovani [4] = test: Antileishmanial activity against Leishmania donovani MHOM/IN/80/Dd8 amastigotes infected in mouse J774A.1 cells incubated for 72 hrs by luminometric analysis; type: functional, organism-based; settings: MHOM/IN/80/Dd8, J774.A1, 72 h
Summary of the method: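 Macrophages seeded at 4 x 10^4/mL in RPMI-1640 with 10% FCS for 24 h, then infected with stationary-phase promastigotes (4 x 10^5/mL) for 24 h. Free parasites washed off. Compounds added as 7-point two-fold dilutions from 40 µM; 72 h at 37°C. Read-out was Steady Glo luminescence. IC50 from four-parameter Hill fit; two independent assays in duplicate.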

Vero = test: as §2; type: functional; summary of the method: as §3
Leishmania donovani [5] = test: Antileishmanial activity against amastigote stage of Leishmania donovani MHOM/IN/80/Dd8 infected in golden hamster at 40 mg/kg, ip administered for 5 days measured on day 7 of last dose by Geimsa staining method; type: functional, organism-based
Leishmania donovani [6] = test: Potency index, ratio of IC50 for miltefosine to IC50 for test compound against Leishmania donovani MHOM/IN/80/Dd8 amastigotes infected in mouse J774A.1 cells; type: functional
Syrian golden hamster = test: Toxicity in golden hamster infected with amastigote stage of Leishmania donovani MHOM/IN/80/Dd8 assessed as abnormality in behaviour at 50 mg/kg/day, ip administered for 5 days; type: organism-based, Mesocricetus auratus; settings: in vivo, 120 h
Leishmania donovani [7] = test: Antileishmanial activity against amastigote stage of Leishmania donovani MHOM/IN/80/Dd8 infected in golden hamster at 30 mg/kg, po administered for 5 days measured on day 7 of last dose by Geimsa staining method; type: functional; settings: MHOM/IN/80/Dd8, po
Summary of the method: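 Golden hamsters (inbred, either sex, 40–45 g) were infected intracardially with 1x 10^7 L. donovani amastigotes. Spleen biopsy at day 15; animals with +1 infection (5–10 amastigotes/100 spleen cell nuclei) were used, 5–6 per group. Dosing started 2 days after biopsy and ran 5 consecutive days. Day-7 post-treatment splenic amastigotes were counted by Giemsa stain; percent inhibition was computed against initial and untreated-control counts.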

Leishmania donovani [8] = test: Antileishmanial activity against amastigote stage of Leishmania donovani MHOM/IN/80/Dd8 infected in golden hamster at 50 mg/kg/day, ip administered for 5 days measured on day 7 of last dose by Geimsa staining method; type: functional; settings: MHOM/IN/80/Dd8, ip
Summary of the method: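 Inbred golden hamsters (40–45 g) infected intracardially with 1x10^7 amastigotes; only animals with +1 infection at 15-day spleen biopsy used. Five to six per group. Aqueous compound given ip at 50 mg/kg/day for 5 days, starting 2 days after biopsy. Splenic biopsy on day 7 after last dose, Giemsa-stained. Percent inhibition by formula relative to initial and untreated-control counts; pooled from at least two experiments.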

[9] = Cmax in Sprague-Dawley rat at 5 mg/kg, iv after 0.083 to 48 hrs by RP-HPLC analysis; type: ADME, organism-based; design: dose 5 mg/kg, route intravenous; settings: in vivo
Summary of the method: (§4)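 Male Sprague-Dawley rats (250 ± 25 g), conscious, given a single 5 mg/kg dose into the femoral vein. The dose was a 10 mg/ml solution in DMSO/ethanol/tween 80/propylene glycol (10:20:2:48) with normal saline. Blood taken 0.083–48 h; serum read by isocratic RP-HPLC (C18, ammonium acetate 0.01M:acetonitrile 35:65), LLOQ 25 ng/ml. n=3; noncompartmental analysis.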

Rattus norvegicus = test: Volume of distribution at steady state in Sprague-Dawley rat at 50 mg/kg administered as single dose via oral gavage after 0.5 to 48 hrs by RP-HPLC analysis; type: ADME, organism-based; settings: in vivo
Summary of the method: (§5)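 Single 50 mg/kg oral gavage dose to conscious male Sprague-Dawley rats (250 ± 25 g) after a 12–16 h overnight fast. Blood drawn at 0.5–48 h; serum separated and held at -80°C. Quantified by isocratic RP-HPLC (C18; 0.01M ammonium acetate/acetonitrile 35:65), LLOQ 25 ng/ml. Three rats; parameters derived noncompartmentally from mean serum concentrations.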

[10] = AUC(last) in Sprague-Dawley rat at 50 mg/kg administered as single dose via oral gavage after 0.5 to 48 hrs by RP-HPLC analysis; type: ADME, organism-based; design: dose 50 mg/kg, time 0 - last, route oral; settings: in vivo; summary of the method: as §5
[11] = AUC(last) in Sprague-Dawley rat at 5 mg/kg, iv after 0.083 to 48 hrs by RP-HPLC analysis; type: ADME, organism-based; design: dose 5 mg/kg, route intravenous, time 0 - last; settings: in vivo; summary of the method: as §4
Leishmania donovani [12] = test: Antileishmanial activity against promastigote stage of Leishmania donovani MHOM/IN/80/Dd8 assessed as apoptotic cells at IC50 after 12 hrs by annexin V-FITC/propidium iodide double staining-based flow cytometric analysis; type: functional
[13] = Volume of distribution at steady state in Sprague-Dawley rat at 5 mg/kg, iv after 0.083 to 48 hrs by RP-HPLC analysis; type: ADME, organism-based; settings: in vivo, read-out: Vdss; summary of the method: as §4
Leishmania donovani [14] = test: Antileishmanial activity against promastigote stage of Leishmania donovani MHOM/IN/80/Dd8 assessed as apoptotic cells at IC50 after 48 hrs by annexin V-FITC/propidium iodide double staining-based flow cytometric analysis; type: functional
[15] = Clearance in Sprague-Dawley rat at 5 mg/kg, iv after 0.083 to 48 hrs by RP-HPLC analysis; type: ADME, organism-based; settings: in vivo; summary of the method: as §4
[16] = Tmax in Sprague-Dawley rat at 50 mg/kg administered as single dose via oral gavage by RP-HPLC analysis; type: ADME, organism-based; settings: in vivo; summary of the method: as §5
[17] = Clearance in Sprague-Dawley rat at 50 mg/kg administered as single dose via oral gavage after 0.5 to 48 hrs by RP-HPLC analysis; type: ADME, organism-based; settings: in vivo; summary of the method: as §5
[18] = Mean residence time in Sprague-Dawley rat at 50 mg/kg administered as single dose via oral gavage by RP-HPLC analysis; type: ADME, organism-based; settings: in vivo; summary of the method: as §5
[19] = Tmax in Sprague-Dawley rat at 5 mg/kg, iv by RP-HPLC analysis; type: ADME, organism-based; settings: in vivo; summary of the method: as §4
[20] = Cmax in Sprague-Dawley rat at 50 mg/kg administered as single dose via oral gavage after 0.5 to 48 hrs by RP-HPLC analysis; type: ADME, organism-based; design: dose 50 mg/kg, route oral; settings: in vivo; summary of the method: as §5
[21] = Oral availability in Sprague-Dawley rat at 50 mg/kg via gavage after 0.5 to 48 hrs by RP-HPLC analysis; type: ADME, organism-based; settings: in vivo; summary of the method: as §5
Leishmania donovani [22] = test: Antileishmanial activity against promastigote stage of Leishmania donovani MHOM/IN/80/Dd8 assessed as apoptotic cells at IC50 after 24 hrs by annexin V-FITC/propidium iodide double staining-based flow cytometric analysis; type: functional
[23] = Mean residence time in Sprague-Dawley rat at 5 mg/kg, iv by RP-HPLC analysis; type: ADME, organism-based; settings: in vivo; summary of the method: as §4
Leishmania donovani [24] = test: Antileishmanial activity against promastigote stage of Leishmania donovani MHOM/IN/80/Dd8 assessed as apoptotic cells at IC50 after 72 hrs by annexin V-FITC/propidium iodide double staining-based flow cytometric analysis; type: functional

Row | Molecule | IC50 (Leishmania donovani [4]) [µM] | CC50 at 72 h [1] [µM] | Ratio CC50/IC50 [2] | CC50 at 72 h [3] [µM] | also measured
1 | CC(C)(C)NC(=O)C(c1ccc(Cl)cc1)N(CC(=O)NCc1ccncc1)C(=O)c1cc2ccccc2[nH]1 (stereo not given) | 6.4 | > 400 | >62 | 129 | 
2 | Sodium stibo-gluconate |  |  |  |  | Ratio CC50/IC50 (Vero): > 7; inhibition (Leishmania donovani [5]): 86.9%
3 | COc1cc(C(C(=O)NC(C)(C)C)N(CC(=O)NCc2ccc(Cl)c(Cl)c2)C(=O)c2cc3ccccc3[nH]2)cc(OC)c1OC (stereo not given) | 6.3 | 72.9 | 11 | 61.4 | 
4 | COc1ccc(CNC(=O)CN(C(=O)c2ccc[nH]2)C(C(=O)NC(C)(C)C)c2cc(OC)c(OC)c(OC)c2)cc1 (stereo not given) | 14.5 | 73 | 5 | 62.4 | 
5 | CCCCCCCCCCCCCCCCOP(=O)([O-])OCC[N+](C)(C)C [MILTEFOSINE] | 8.4 |  | 6 | 14.3 | Activity (Syrian golden hamster): Non-toxic; inhibition in vivo at 30 mg/kg (Leishmania donovani [7]): 98.1%
6 | CC(C)(C)NC(=O)C(c1ccc(Cl)cc1)N(CC(=O)NCCO)C(=O)c1cc2ccccc2[nH]1 (stereo not given) | > 40 | 226 | <5 | 239 | 
7 | CC(C)(C)NC(=O)C(c1ccc(Cl)cc1)N(CC(=O)NCc1ccc(Cl)c(Cl)c1)C(=O)c1cc2ccccc2[nH]1 (stereo not given) | 7.5 | 52.2 | 7 | 19.2 | 
8 | COc1cc(C(C(=O)NC(C)(C)C)N(CC(=O)NCc2ccccc2)C(=O)c2cc3ccccc3[nH]2)cc(OC)c1OC (stereo not given) | > 40 | 176 | <4 | 66.8 | 
9 | COc1ccc(CNC(=O)CN(C(=O)c2cc3ccccc3[nH]2)C(C(=O)NC(C)(C)C)c2ccc(Br)cc2)cc1 (stereo not given) | 1.5 | > 400 | >266 | 135 | 
10 | CC(C)(C)NC(=O)C(c1ccc(Br)cc1)N(CC(=O)NCCCN1CCOCC1)C(=O)c1cc2ccccc2[nH]1 (stereo not given) | 1 | > 400 | >400 | 147 | Activity (Syrian golden hamster): Non-toxic; inhibition in vivo at 50 mg/kg/day (Leishmania donovani [8]): 63.5%

Continued by falling IC50 (Leishmania donovani [4]), values first:

Row | IC50 (Leishmania donovani [4]) [µM] | Molecule | CC50 at 72 h [1] [µM] | Ratio CC50/IC50 [2] | CC50 at 72 h [3] [µM] | also measured
11 | 10.9 | CC(C)(C)NC(=O)C(c1ccc(Cl)cc1)N(CC(=O)NCc1ccc(Cl)cc1)C(=O)c1cc2ccccc2[nH]1 (stereo not given) | > 400 | >36 | 143 | 
12 | 9.2 | COc1ccc(CNC(=O)CN(C(=O)c2cc3ccccc3[nH]2)C(C(=O)NC(C)(C)C)c2cc(OC)c(OC)c(OC)c2)cc1 (stereo not given) | 70.3 | 7 | 53.6 | 
13 | 8.8 | CC(C)(C)NC(=O)C(c1ccc(Cl)cc1)N(CC(=O)NCc1ccccc1)C(=O)c1cc2ccccc2[nH]1 (stereo not given) | 248 | 28 | 152 | 
14 | 7.5 | COc1ccc(C(C(=O)NC(C)(C)C)N(CC(=O)NCc2ccc(Cl)cc2)C(=O)c2cc3ccccc3[nH]2)cc1 (stereo not given) | 400 | 53 | 123 | 
15 | 3.1 | COc1ccc(CNC(=O)CN(C(=O)c2cc3ccccc3[nH]2)C(C(=O)NC(C)(C)CC(C)(C)C)c2ccc(Cl)cc2)cc1 (stereo not given) | > 400 | >129 | 51.2 | 
16 | 2.1 | CC(C)(C)NC(=O)C(c1ccc(Cl)cc1)N(CC(=O)NCCCN1CCOCC1)C(=O)c1cc2ccccc2[nH]1 (stereo not given) | 212 | 101 | 198 | Ratio IC50 (Leishmania donovani [6]): 4
17 | 1.9 | COc1cccc(CNC(=O)CN(C(=O)c2cc3ccccc3[nH]2)C(C(=O)NC(C)(C)C)c2ccc(Cl)cc2)c1 (stereo not given) | > 400 | >210 | 42.5 | 
18 | 1.4 | COc1ccc(C(C(=O)NC(C)(C)C)N(CC(=O)NCc2ccncc2)C(=O)c2cc3ccccc3[nH]2)cc1 (stereo not given) | 109 | 78 | 47.9 | 
19 | 1.2 | COc1ccc(CNC(=O)CN(C(=O)c2cc3ccccc3[nH]2)C(C(=O)NC(C)(C)C)c2ccc(Cl)cc2)cc1 (stereo not given) | 146 | 121 | 140 | Cmax [9]: 1390 ng/mL; Vdss (Rattus norvegicus): 12.8 L/kg; AUC(0-t) [10]: 27200 ng·h/mL; AUC(0-t) [11]: 7790 ng·h/mL; Activity (Syrian golden hamster): Non-toxic; Activity (Leishmania donovani [12]): 49.1%; inhibition in vivo at 50 mg/kg/day (Leishmania donovani [8]): 70%; Vd [13]: 4.4 L/kg; Activity (Leishmania donovani [14]): 73.3%; clearance [15]: 10 mL/min/kg; Tmax [16]: 1 h; CL/F [17]: 25 mL/min/kg; MRT [18]: 8.5 h; Tmax [19]: 4.98 min; Cmax [20]: 1590 ng/mL; Ratio IC50 (Leishmania donovani [6]): 7; bioavailability [21]: 34.9%; Activity (Leishmania donovani [22]): 56.17%; MRT [23]: 7.4 h; Activity (Leishmania donovani [24]): 79.07%
20 | 0.6 | COc1ccc(CNC(=O)CN(C(=O)c2cc3ccccc3[nH]2)C(C(=O)NC(C)(C)C)c2ccc(OC)cc2)cc1 (stereo not given) | > 400 | >666 | 145 | Activity (Syrian golden hamster): Non-toxic; inhibition in vivo at 50 mg/kg/day (Leishmania donovani [8]): 63.4%; Ratio IC50 (Leishmania donovani [6]): 14
